Results reported in ChEMBL document CHEMBL1132160, “Structure-antiviral activity relationship in the series of pyrimidine and purine N-[2-(2-phosphonomethoxy)ethyl] nucleotide analogues. 1. Derivatives substituted at the carbon atoms of the base” (J Med Chem, 1999).
≈ marks a conversion by molar mass, not a printed value.

Key:
[1] = Inhibitory activity against murine sarcoma virus induced transformation of murine C3H/3T3 embryo fibroblasts; format: functional, Mus musculus
Outline: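 Murine C3H/3T3 embryo fibroblasts were seeded at 5 × 10⁵ cells/mL. After 24 h they were infected with 80 focus-forming units of MSV for 90–120 min at 37 °C. The medium was then replaced with fresh medium containing various compound concentrations, and transformation was examined microscopically after 6 days.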

[2] = system: Human immunodeficiency virus 1; assay: Inhibition of human immunodeficiency virus type 1 (HIV-1) induced cytopathogenicity in CEM cells; format: functional, organism-based; details: Human immunodeficiency virus 1, CCRF-CEM
Outline: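 CEM cells (~3 × 10⁵ cells/mL) were infected with 100 CCID50 of HIV-1 (IIIB)/mL and plated with dilutions of compound. After 4 days at 37 °C, giant cell formation was assessed microscopically.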

[3] = system: Human immunodeficiency virus 2; assay: Inhibition of human immunodeficiency virus type 2 (HIV-2) induced cytopathogenicity in CEM cells; format: functional, organism-based; details: Human immunodeficiency virus 2, CCRF-CEM
[4] = system: Human alphaherpesvirus 1; assay: Inhibition of herpes simplex virus type 1 (HSV-1) F strain; format: functional, organism-based
Outline: (§1)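 Confluent E6SM cell cultures were inoculated with 100 CCID50 of virus and allowed 1 h for adsorption. Residual virus was then removed, and the cells were incubated with test compound at 400, 200, 100, ... μg/mL. Viral cytopathicity was scored once it reached completion in untreated infected controls.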

[5] = system: Human alphaherpesvirus 1; assay: Inhibitory activity against herpes simplex virus type 1 (HSV-1) KOS strain; format: functional, organism-based; outline: as §1
[6] = system: Human alphaherpesvirus 1; assay: Inhibitory activity against herpes simplex virus type 1 (HSV-1) McIntyre strain; format: functional, organism-based; outline: as §1
[7] = Inhibitory activity against herpes simplex virus type 2 (HSV-2) 196 strain; format: functional; outline: as §1
[8] = system: Human alphaherpesvirus 2; assay: Inhibitory activity against herpes simplex virus type 2 (HSV-2) Lyons strain; format: functional, organism-based; outline: as §1
[9] = system: Cytomegalovirus; assay: Inhibitory activity against cytomegalovirus (CMV) AD 169 strain; format: functional, organism-based; details: Human betaherpesvirus 5
Outline: (§2)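 HEL cell cultures, grown to confluence, received 100 CCID50 of virus. After 1 h adsorption, the inoculum was removed and the cultures were incubated with serial concentrations of compound (400, 200, 100, ... μg/mL).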

[10] = system: Cytomegalovirus; assay: Inhibitory activity against cytomegalovirus (CMV) Davis strain; format: functional, organism-based; details: Human betaherpesvirus 5; outline: as §2
[11] = system: Human alphaherpesvirus 2; assay: Inhibitory activity against herpes simplex virus type 2 (HSV-2) G strain; format: functional, organism-based; outline: as §1
[12] = system: Vaccinia virus; assay: Inhibitory activity against vaccinia virus (VV); format: functional, organism-based; details: Orthopoxvirus vaccinia
Outline: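 Confluent E6SM cell cultures were inoculated with 100 CCID50 of virus and left for 1 h adsorption, then residual virus was removed. Cultures were incubated with test compound at serial concentrations (400, 200, 100, ... μg/mL). Virus-induced cytopathicity was scored once it reached completion in untreated infected control cultures.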

[13] = system: Human immunodeficiency virus 1; assay: Inhibitory activity of compound against human immunodeficiency virus type 1 (HIV-1) induced cytopathogenicity in MT-4 cells; format: functional, organism-based; details: Human immunodeficiency virus 1, MT4
Outline: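 Human MT-4 cells (~4 × 10⁵ cells/mL) were infected with 100 CCID50 of HIV-1 (IIIB)/mL and seeded into wells containing compound dilutions. After 5 days at 37 °C, viable cells were counted by trypan blue exclusion in a blood cell counting chamber.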

| Structure (SMILES) | EC50 [1] [µg/mL] | EC50 [2] [µg/mL] | EC50 [3] [µg/mL] | EC50 [4] [µg/mL] | EC50 [5] [µg/mL] | EC50 [6] [µg/mL] | EC50 [7] [µg/mL] | EC50 [8] [µg/mL] | EC50 [9] [µg/mL] | EC50 [10] [µg/mL] | EC50 [11] [µg/mL] | EC50 [12] [µg/mL] | EC50 [13] [µg/mL] |
| --- | --- | --- | --- | --- | --- | --- | --- | --- | --- | --- | --- | --- | --- |
| Nc1nc(O)c2nc(Br)n(CCOCP(=O)(O)O)c2n1 | > 0.16 | > 100 | > 100 | 240 (≈ 652 µM) | 240 (≈ 652 µM) | 240 (≈ 652 µM) | 240 (≈ 652 µM) | > 400 | 43 (≈ 117 µM) | > 50 | 240 (≈ 652 µM) | – | – |
| CC(C)CCCCCOP(=O)(COCCn1cnc2c(N)nc(N)nc21)OCCCCCC(C)C | > 8 | > 4 | > 4 | – | > 16 | – | – | – | 0.86 (≈ 1.68 µM) | 0.8 (≈ 1.56 µM) | > 16 | > 16 | – |
| Nc1nc(Cl)c2ncn(CCOCP(=O)(O)O)c2n1 | > 0.16 | > 0.16 | > 0.16 | 0.13 (≈ 0.423 µM) | 0.23 (≈ 0.748 µM) | 0.22 (≈ 0.715 µM) | 0.38 (≈ 1.24 µM) | 0.38 (≈ 1.24 µM) | 0.05 (≈ 0.163 µM) | 0.3 (≈ 0.975 µM) | 0.38 (≈ 1.24 µM) | – | – |
| CC(C)CCCCCOP(=O)(COCCn1cnc2nc(N)nc(O)c21)OCCCCCC(C)C | > 8 | > 20 | > 20 | – | > 16 | – | – | – | 11 (≈ 21.4 µM) | 11 (≈ 21.4 µM) | > 16 | > 16 | – |
| CC(C)OP(=O)(COCCn1c(Br)nc2c(O)nc(N)nc21)OC(C)C | > 40 | > 100 | > 100 | 240 (≈ 531 µM) | > 400 | 240 (≈ 531 µM) | 240 (≈ 531 µM) | 240 (≈ 531 µM) | > 50 | > 50 | > 400 | – | – |
| CC(C)OP(=O)(COCCn1cnc2c(N)ncnc21)OC(C)C | > 40 | – | – | – | > 400 | – | – | – | 8 (≈ 22.4 µM) | 30 (≈ 84 µM) | > 400 | > 400 | 171 (≈ 479 µM) |
| CC(C)OP(=O)(O)COCCn1cnc2c(N)ncnc21 | > 40 | > 100 | > 100 | – | 200 (≈ 634 µM) | – | – | – | > 50 | > 50 | 300 (≈ 952 µM) | > 400 | – |
| CC(C)OP(=O)(O)COCCn1cnc2c(N)nc(N)nc21 | > 200 | > 100 | > 100 | – | 150 (≈ 454 µM) | – | – | – | > 50 | > 50 | > 400 | > 400 | – |
| Nc1cc2ncn(CCOCP(=O)(O)O)c2c(O)n1 | – | – | – | > 200 | > 200 | > 200 | > 200 | > 200 | > 100 | > 100 | > 200 | – | – |
| CC(C)CCCCCOP(=O)(COCCn1cnc2c(N)ncnc21)OCCCCCC(C)C | – | > 4 | > 4 | – | > 3.2 | – | – | – | 1 (≈ 2.01 µM) | 3 (≈ 6.03 µM) | 3.2 (≈ 6.43 µM) | > 3.2 | – |
| CC(C)CCCCCOP(=O)(COCCn1cnc2c(O)nc(N)nc21)OCCCCCC(C)C | > 40 | > 4 | > 4 | – | > 80 | – | – | – | 1.2 (≈ 2.34 µM) | 1.1 (≈ 2.14 µM) | > 80 | > 80 | – |
| CCOP(=O)(COCCn1cnc2c(N)ncnc21)OCC | > 40 | > 100 | > 100 | – | – | – | – | – | – | – | – | – | – |
| CC(C)OP(=O)(O)COCCn1cnc2c(O)nc(N)nc21 | > 0.064 | > 20 | 11 (≈ 33.2 µM) | 0.64 (≈ 1.93 µM) | 5.7 (≈ 17.2 µM) | 0.64 (≈ 1.93 µM) | 1.9 (≈ 5.74 µM) | 1.9 (≈ 5.74 µM) | 0.35 (≈ 1.06 µM) | 0.3 (≈ 0.906 µM) | 5.3 (≈ 16 µM) | – | – |
| CC(C)CCCCCOP(=O)(COCCn1cnc2c(Cl)nc(N)nc21)OCCCCCC(C)C | > 8 | > 4 | > 4 | – | > 16 | – | – | – | 0.86 (≈ 1.62 µM) | 1 (≈ 1.88 µM) | > 16 | > 16 | – |
| Nc1nc(F)nc2c1ncn2CCOCP(=O)(O)O | 22.3 (≈ 76.6 µM) | > 100 | 40 (≈ 137 µM) | – | 70 (≈ 240 µM) | – | – | – | > 50 | > 50 | 70 (≈ 240 µM) | 150 (≈ 515 µM) | – |
| Cc1nc(N)nc2c1ncn2CCOCP(=O)(O)O | 30 (≈ 104 µM) | > 100 | > 100 | – | > 200 | – | – | – | > 50 | > 50 | 400 (≈ 1390 µM) | > 400 | – |
| CC(C)OP(=O)(COCCn1cnc2c(O)nc(N)nc21)OC(C)C | 13.5 (≈ 36.2 µM) | > 100 | > 100 | 240 (≈ 643 µM) | 240 (≈ 643 µM) | 80 (≈ 214 µM) | 240 (≈ 643 µM) | 240 (≈ 643 µM) | > 50 | > 50 | 400 (≈ 1070 µM) | – | – |
| O=P(O)(O)COCCn1cnc2c(S)ncnc21 | > 200 | > 100 | > 100 | > 400 | > 400 | > 400 | > 400 | > 400 | 25 (≈ 86.1 µM) | 20 (≈ 68.9 µM) | > 400 | > 400 | – |
| Nc1nnc(N)c2c1ncn2CCOCP(=O)(O)O | 124 (≈ 430 µM) | > 100 | > 100 | > 200 | > 200 | > 200 | > 200 | > 200 | > 50 | > 50 | > 200 | > 200 | – |
| Nc1cc(N)c2ncn(CCOCP(=O)(O)O)c2n1 | 142 (≈ 494 µM) | > 100 | > 100 | > 400 | 300 (≈ 1040 µM) | > 400 | > 400 | 300 (≈ 1040 µM) | > 50 | > 50 | 300 (≈ 1040 µM) | > 400 | – |
| Nc1cccc2c1ncn2CCOCP(=O)(O)O | > 200 | > 100 | > 100 | – | > 400 | – | – | – | > 50 | > 50 | > 400 | > 400 | – |
| CC(C)OP(=O)(COCCn1cnc2c(S)ncnc21)OC(C)C | > 40 | > 100 | > 100 | – | > 400 | – | – | – | > 50 | > 50 | > 400 | > 400 | – |
| CC(C)CCCCCOP(=O)(COCCn1cnc2nc(N)nc(Cl)c21)OCCCCCC(C)C | > 8 | > 4 | > 4 | – | > 16 | – | – | – | 5 (≈ 9.4 µM) | > 5 | > 16 | > 16 | – |
| Nc1nc(O)nc2c1ncn2CCOCP(=O)(O)O | 123 (≈ 425 µM) | > 100 | > 100 | – | > 400 | – | – | – | > 50 | > 50 | > 400 | > 50 | – |
| Nc1ncnc2c1ncn2CCOCP(=O)(O)O [ADEFOVIR] | – | – | – | – | 3.6 (≈ 13.2 µM) | – | – | – | 30 (≈ 110 µM) | 77 (≈ 282 µM) | 1.1 (≈ 4.03 µM) | – | – |
